From ChEMBL document CHEMBL1156657, “Structures and absolute configurations of sulfate-conjugated triterpenoids including an antifungal chemical defense of the green macroalga Tydemania expeditionis” (J Nat Prod, 2008)

Key:
[1] = system: PC-3; assay: Antitumor activity against human PC3 cells after 72 hrs by MTT assay; type: functional, cell-based; conditions: PC-3, 72 h
Summary of the method: (§1)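 Cells seeded in 96-well plates; compounds added 24 h after seeding and left on for 72 h. Viable cells read spectrophotometrically after MTS tetrazolium staining, with dye conversion taken as proportional to live cells. IC50 for each cell line derived from dose–response curves.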

[2] = system: DU-4475; assay: Antitumor activity against human DU4475 cells after 72 hrs by MTT assay; type: functional, cell-based; conditions: DU-4475, 72 h
[3] = Antitumor activity against human A2780/DDP-S cells after 72 hrs by MTT assay; type: functional, cell-based; conditions: A2780, 72 h; summary of the method: as §1
[4] = system: Rotifers; assay: Toxicity against Rotifers assessed as feeding at 10 ppm after 45 mins by injestion toxicity assay; type: organism-based; conditions: rotifera, in vivo, 0.75 h
[5] = Antitumor activity against human LNCaP-FGC cells after 72 hrs by MTT assay; type: functional, cell-based; conditions: LNCaP-Clone-FGC; summary of the method: as §1
[6] = system: CCRF-CEM; assay: Antitumor activity against human CCRF-CEM cells after 72 hrs by MTT assay; type: functional, cell-based; summary of the method: as §1
[7] = system: NCI-H446; assay: Antitumor activity against human NCI-H446 cells after 72 hrs by MTT assay; type: functional, cell-based; conditions: NCI-H446, 72 h; summary of the method: as §1
[8] = system: HCT-116; assay: Antitumor activity against human HCT116 cells after 72 hrs by MTT assay; type: functional, cell-based; conditions: HCT-116, 72 h; summary of the method: as §1
[9] = system: BT-549; assay: Antitumor activity against human BT549 cells after 72 hrs by MTT assay; type: functional, cell-based; conditions: BT-549, 72 h; summary of the method: as §1
[10] = system: SHP77; assay: Antitumor activity against human SHP77 cells after 72 hrs by MTT assay; type: functional, cell-based; conditions: SHP77, 72 h; summary of the method: as §1
[11] = system: DU-145; assay: Antitumor activity against human Du145 cells after 72 hrs by MTT assay; type: functional, cell-based; conditions: DU-145, 72 h; summary of the method: as §1
[12] = system: MDA-MB-468; assay: Antitumor activity against human MDA-MB-468 cells after 72 hrs by MTT assay; type: functional, cell-based; conditions: MDA-MB-468, 72 h; summary of the method: as §1
[13] = system: MDA-MB-231; assay: Antitumor activity against human MDA-MB-231 cells after 72 hrs by MTT assay; type: functional, cell-based; conditions: MDA-MB-231, 72 h; summary of the method: as §1
[14] = system: Lindra thalassiae; assay: Antifungal activity against Lindra thalassiae ATCC 56663 after 6 days; type: functional, organism-based; conditions: Lindriella thalassiae, ATCC 56663, 144 h
Summary of the method: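 Growth inhibition of marine fungal pathogen Lindra thalassiae ATCC 56663. IC50 derived from dose–response curves.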

[15] = system: Lindra thalassiae; assay: Antifungal activity against Lindra thalassiae ATCC 56663 at 0.67 mg/mL after 6 days; type: functional, Lindriella thalassiae

Row | IC50 [1] | IC50 [6] | IC50 [7] | IC50 [8] | IC50 [9] | IC50 [11] | IC50 [12] | IC50 [13] | IC50 [14] | SMILES | IC50 [2] | IC50 [3] | Activity [4] | IC50 [5] | IC50 [10] | Activity [15]
1 | 31 µM | 31 µM | 31 µM | 31 µM | 31 µM | 31 µM | 31 µM | 31 µM | – | CC(C)=CC(=O)C[C@@H](C)[C@H]1CC[C@@]2(C)[C@@H]3CC[C@H]4[C@](C)(COS(=O)(=O)[O-])[C@@H](OS(=O)(=O)[O-])CC[C@@]45C[C@@]35CC[C@]12C.[Na+].[Na+] | 31 µM | 31 µM | 9% | 31 µM | 31 µM | –
2 | 31 µM | 31 µM | 31 µM | 31 µM | 31 µM | 31 µM | 31 µM | 31 µM | 26 µM | CC(C)C[C@H](O)C[C@@H](C)[C@H]1CC[C@@]2(C)[C@@H]3CC[C@H]4[C@](C)(COS(=O)(=O)[O-])[C@@H](OS(=O)(=O)[O-])CC[C@@]45C[C@@]35CC[C@]12C.[Na+].[Na+] | 31 µM | 31 µM | 9% | 31 µM | 31 µM | 670 µg/mL
3 | – | – | – | – | – | – | – | – | 55 µM | CC(C)C[C@H](O)C[C@@H](C)[C@H]1CC[C@@]2(C)[C@@H]3CC[C@H]4[C@](C)(COS(=O)(=O)O)[C@@H](O)CC[C@@]45C[C@@]35CC[C@]12C | – | – | – | – | – | –
4 | 31 µM | 31 µM | 31 µM | 31 µM | 31 µM | 31 µM | 31 µM | 31 µM | – | CC(C)CC(=O)C[C@@H](C)[C@H]1CC[C@@]2(C)C3=C(CC[C@]12C)[C@@]1(C)CC[C@H](OS(=O)(=O)[O-])[C@@](C)(COS(=O)(=O)[O-])[C@@H]1CC3.[Na+].[Na+] | 31 µM | 31 µM | 9% | 31 µM | 31 µM | –
5 | 6 µM | 6 µM | 6 µM | 6 µM | 6 µM | 6 µM | 6 µM | 6 µM | – | CC(C)=CC(=O)C[C@@H](C)[C@H]1CC[C@@]2(C)[C@@H]3CC[C@H]4[C@](C)(CO)[C@@H](OS(=O)(=O)[O-])CC[C@@]45C[C@@]35CC[C@]12C.[Na+] | 6 µM | 6 µM | 9% | 6 µM | 6 µM | –
6 | 6 µM | 6 µM | 6 µM | 6 µM | 6 µM | 6 µM | 6 µM | 6 µM | – | CC(C)=CC(=O)C[C@@H](C)[C@H]1CC[C@@]2(C)[C@@H]3CC[C@H]4[C@](C)(COS(=O)(=O)[O-])[C@@H](O)CC[C@@]45C[C@@]35CC[C@]12C.[Na+] | 6 µM | 6 µM | 9% | 6 µM | 6 µM | –
7 | 31 µM | 31 µM | 31 µM | 31 µM | 31 µM | 31 µM | 31 µM | 31 µM | – | CC(C)CC(=O)C[C@@H](C)[C@H]1CC[C@@]2(C)[C@@H]3CC[C@H]4[C@](C)(COS(=O)(=O)[O-])[C@@H](OS(=O)(=O)[O-])CC[C@@]45C[C@@]35CC[C@]12C.[Na+].[Na+] | 31 µM | 31 µM | 9% | 31 µM | 31 µM | –
8 | – | – | – | – | – | – | – | – | 30 µM | CC(C)C[C@H](O)C[C@@H](C)[C@H]1CC[C@@]2(C)[C@@H]3CC[C@H]4[C@](C)(CO)[C@@H](OS(=O)(=O)O)CC[C@@]45C[C@@]35CC[C@]12C | – | – | – | – | – | –
9 | 6 µM | 6 µM | 6 µM | 6 µM | 6 µM | 6 µM | 6 µM | 6 µM | – | CC(C)=CC(=O)C[C@@H](C)[C@H]1CC[C@@]2(C)[C@@H]3CC[C@H]4[C@](C)(CO)[C@@H](O)CC[C@@]45C[C@@]35CC[C@]12C | 6 µM | 6 µM | 9% | 6 µM | 6 µM | –
